Laboratory results reported in ChEMBL document CHEMBL1156127, “Synthesis, anticonvulsant activity and 3D-QSAR study of some prop-2-eneamido and 1-acetyl-pyrazolin derivatives of aminobenzothiazole” (Eur J Med Chem, 2010).

Experiments:
Mus musculus [1] = assay: Behavioral effect in albino mouse assessed as change in locomotor activity during 10 mins at 100 umol/kg, ip after 0.5 hrs; type: functional
How it was run: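 Mouse activity counted by actophotometer for 10 min 24 h before dosing, then again 0.5 h after 100 µmol/kg ip. % change = 100 − [(post × 100)/pre]. N = 6, mean ± SEM, Student's t test at p < 0.05.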

Mus musculus [2] = organism: Mus musculus; assay: Protection index, ratio of TD50 to ED50 by MES test for albino mouse; type: functional
How it was run: (§1)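 Mice were trained on a 3.2 cm rod turning at 6 rpm, then dosed ip at 20–1000 µmol/kg and tested at 0.5 h. […] PI = TD50/ED50, with ED50 from the MES test.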

[3] = Neurotoxicity in ip dosed albino mouse during 1 min by rotarod test; type: toxicity, organism-based; settings: in vivo; how it was run: as §1
Mus musculus [4] = assay: Anticonvulsant activity in ip dosed albino mouse treated 0.5 hrs before PTZ challenge by scPTZ test; type: functional
How it was run: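 Compound given ip (20–1000 µmol/kg in 0.5% methyl cellulose) 0.5 h before pentylenetetrazole, which was dissolved in 0.9% NaCl and injected subcutaneously in the posterior midline of mice. Onset and severity of convulsions were scored, and ED50 was derived.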

Mus musculus [5] = assay: Anticonvulsant activity in ip dosed albino mouse assessed as absence of hind limb tonic extension after 0.5 hrs by MES test; type: functional, Hindlimb; settings: for ED50: Mus musculus, albino, Hindlimb, ip, 0.5 h
How it was run: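 Mice given compound ip at 20–1000 µmol/kg, suspended in 0.5% methyl cellulose/water. Seizure induced 0.5 h later by electroconvulsometer, 50 mA, 60 cycle alternating current, 0.25 s via ear clip electrodes. Protection is reduced duration or absence of hind limb tonic extension. ED50 from at least three doses giving 10–90% protection.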

Rattus norvegicus [6] = assay: CNS toxicity in albino rat assessed as duration of immobility at 100 umol/kg, ip after 0.5 hrs by Porsolt's swimpool test (Rvb= 104 +/- 1.8); settings: in vivo
Rattus norvegicus [7] = assay: CNS toxicity in albino rat assessed as duration of immobility at 100 umol/kg, ip after 0.5 hrs by Porsolt's swimpool test (Rvb= 113 +/- 3.1); settings: in vivo
Rattus norvegicus [8] = assay: Hepatotoxicity in albino rat assessed as serum SGOT level at 100 umol/kg, ip after 15 days (Rvb= 92.2 +/- 2.78); settings: in vivo, 360 h
Rattus norvegicus [9] = assay: Hepatotoxicity in albino rat assessed as serum SGPT level at 100 umol/kg, ip after 15 days (Rvb= 35.4 +/- 2.68); settings: in vivo, 360 h
Rattus norvegicus [10] = assay: CNS toxicity in albino rat assessed as duration of immobility at 100 umol/kg, ip after 0.5 hrs by Porsolt's swimpool test (Rvb= 87 +/- 1.5); settings: in vivo
Rattus norvegicus [11] = assay: CNS toxicity in albino rat assessed as duration of immobility at 100 umol/kg, ip after 0.5 hrs by Porsolt's swimpool test (Rvb= 92 +/- 1.2); settings: in vivo
Rattus norvegicus [12] = assay: CNS toxicity in albino rat assessed as duration of immobility at 100 umol/kg, ip after 0.5 hrs by Porsolt's swimpool test (Rvb= 97 +/- 2.2); settings: in vivo
Rattus norvegicus [13] = assay: CNS toxicity in albino rat assessed as duration of immobility at 100 umol/kg, ip after 0.5 hrs by Porsolt's swimpool test (Rvb= 82 +/- 2.9); settings: in vivo
Rattus norvegicus [14] = assay: CNS toxicity in albino rat assessed as duration of immobility at 100 umol/kg, ip after 0.5 hrs by Porsolt's swimpool test (Rvb= 128 +/- 2.4); settings: in vivo

Structure (SMILES)	Activity (Mus musculus [1]) [%]	PI (Mus musculus [2])	TD50 at 1 min [3] [µmol/kg]	ED50 (Mus musculus [4]) [µmol/kg]	pED50 (Mus musculus [5])	ED50 (Mus musculus [5]) [µmol/kg]	Activity (Rattus norvegicus [6]) [s]	Activity (Rattus norvegicus [7]) [s]	Activity (Rattus norvegicus [8]) [U/ml]	Activity (Rattus norvegicus [9]) [U/ml]	Activity (Rattus norvegicus [10]) [s]	Activity (Rattus norvegicus [11]) [s]	Activity (Rattus norvegicus [12]) [s]	Activity (Rattus norvegicus [13]) [s]	Activity (Rattus norvegicus [14]) [s]
CC(=O)N1N=C(Nc2nc3ccc(C)cc3s2)CC1c1ccccc1 (stereo not given)	23.93	2.49	265	112	3.97	106	151								
COc1ccc(C2CC(Nc3nc4ccc(C)cc4s3)=NN2C(C)=O)cc1O (stereo not given)	29.5	1.99	147	75.6	4.13	73.9		177							
CC(=O)N1N=C(Nc2nc3ccc(C)cc3s2)CC1c1ccc(Cl)cc1 (stereo not given)	35.62	4.86	123	27.5	4.59	25.5			93.3	33.1	91				
CC(=O)N1N=C(Nc2nc3ccc(Cl)cc3s2)CC1c1ccc(Cl)cc1 (stereo not given)	31.66	4.35	345	81.5	4.1	79.5						134			
COc1ccc(C2CC(Nc3nc4ccc(C)cc4s3)=NN2C(C)=O)cc1 (stereo not given)	2.08	4.68	174	39.4	4.43	37.3			95.4	38.4			163		
COc1ccc(C2CC(Nc3nc4ccc(Cl)cc4s3)=NN2C(C)=O)cc1 (stereo not given)	35.91	2.01	187	97.3	4.03	93.3								88	
CC(=O)N1N=C(Nc2nc3ccc(C)cc3s2)CC1c1ccc(O)cc1 (stereo not given)	20.94	3.14	157	54.3	4.3	50.2			89.6	30.2					136
